Data taken from ChEMBL document CHEMBL3608261, “Metabolically programmed iron chelators” (Bioorg Med Chem, 2015).

Tests used:
[1] = system: Sapajus apella; experiment: Iron clearing efficiency in bile duct cannulated Cebus apella assessed as clearance of iron in feces at 150 umol/kg, sc measured at 3 hrs intervals for up to 48 hrs relative to control; format: functional
[2] = system: Rattus norvegicus; experiment: Iron clearing efficiency in bile duct cannulated Sprague-Dawley rat assessed as clearance of iron in urine at 150 umol/kg, sc measured at 3 hrs intervals for up to 48 hrs relative to control; format: functional
[3] = system: Sapajus apella; experiment: Iron clearing efficiency in bile duct cannulated Cebus apella assessed as clearance of iron in urine at 150 umol/kg, sc measured at 3 hrs intervals for up to 48 hrs relative to control; format: functional
[4] = system: Rattus norvegicus; experiment: Iron clearing efficiency in bile duct cannulated Sprague-Dawley rat assessed as clearance of iron at 150 umol/kg, sc measured at 3 hrs intervals for up to 48 hrs relative to control
[5] = system: Rattus norvegicus; experiment: Drug metabolism in Sprague-Dawley rat heart assessed as (S)-4'-(HO)-DADFT-PEAA level at 300 umol/kg, sc up to 8 hrs by HPLC analysis; format: ADME, organism-based; conditions: in vivo
Outline: (§1)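 Male Sprague-Dawley rats (250–350 g) got a single sc dose of the monosodium salt at 300 µmol/kg, n=3 per time point. They were killed with CO2 at 0.5, 1, 2, 4 and 8 h. Citrated cardiac-puncture blood was spun to plasma, and liver, kidney, heart and pancreas were frozen. Tissue was homogenized 1:1 in water, given a methanol rinse, held 30 min at −20 °C, centrifuged and filtered. Read-out was reversed-phase HPLC, UV 310 nm.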

[6] = system: Rattus norvegicus; experiment: Drug metabolism in Sprague-Dawley rat pancreas assessed as (S)-4'-(HO)-DADFT-PEAA level at 300 umol/kg, sc up to 8 hrs by HPLC analysis; format: ADME, organism-based; conditions: in vivo; outline: as §1
[7] = system: Rattus norvegicus; experiment: Drug metabolism in Sprague-Dawley rat plasma assessed as (S)-4'-(HO)-DADFT-PEAA level at 300 umol/kg, sc after 8 hrs by HPLC analysis; format: ADME, organism-based; conditions: in vivo; outline: as §1
[8] = system: Sapajus apella; experiment: Iron clearing efficiency in bile duct cannulated Cebus apella assessed as clearance of iron in bile at 75 umol/kg, po measured at 3 hrs intervals for up to 48 hrs relative to control; format: functional
[9] = system: Rattus norvegicus; experiment: Iron clearing efficiency in bile duct cannulated Sprague-Dawley rat assessed as clearance of iron in urine at 300 umol/kg, po measured at 3 hrs intervals for up to 48 hrs relative to control; format: functional
[10] = system: Rattus norvegicus; experiment: Iron clearing efficiency in bile duct cannulated Sprague-Dawley rat assessed as clearance of iron in bile at 300 umol/kg, po measured at 3 hrs intervals for up to 48 hrs relative to control; format: functional
Outline: (§2)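 Non-iron-overloaded male Sprague-Dawley rats (400–450 g) with cannulated bile ducts received 300 µmol/kg po or sc. […] Bile was sampled every 3 h for up to 48 h and urine at 24 h intervals. ICE = (treated minus control iron excretion) / theoretical output (2:1 ligand:Fe) × 100 over 48 h. Mean ± SEM.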

[11] = system: Sapajus apella; experiment: Iron clearing efficiency in bile duct cannulated Cebus apella assessed as clearance of iron in urine at 75 umol/kg, po […] relative to control; format: functional
[12] = system: Rattus norvegicus; experiment: Drug metabolism in Sprague-Dawley rat kidney assessed as (S)-4'-(HO)-DADFT-PEAA level at 300 umol/kg, sc up to 8 hrs by HPLC analysis; format: ADME, organism-based; conditions: in vivo; outline: as §1
[13] = system: Sapajus apella; experiment: Iron clearing efficiency in bile duct cannulated Cebus apella assessed as clearance of iron at 150 umol/kg, po measured at 3 hrs intervals for up to 48 hrs relative to control; format: functional
[14] = system: Sapajus apella; experiment: Iron clearing efficiency in bile duct cannulated Cebus apella assessed as clearance of iron in feces at 150 umol/kg, po measured at 3 hrs intervals for up to 48 hrs relative to control; format: functional
[15] = system: Sapajus apella; experiment: Iron clearing efficiency in bile duct cannulated Cebus apella assessed as clearance of iron in urine at 150 umol/kg, po measured at 3 hrs intervals for up to 48 hrs relative to control; format: functional
[16] = system: Rattus norvegicus; experiment: Iron clearing efficiency in bile duct cannulated Sprague-Dawley rat assessed as clearance of iron in bile at 300 umol/kg, sc measured at 3 hrs intervals for up to 48 hrs relative to control; format: functional; outline: as §2
[17] = organism: Rattus norvegicus; experiment: Iron clearing efficiency in bile duct cannulated Sprague-Dawley rat assessed as […] for up to 48 hrs relative to control; format: functional, Urine
[18] = system: Sapajus apella; experiment: Iron clearing efficiency in bile duct cannulated Cebus apella assessed as clearance of iron in bile at 75 umol/kg, sc measured at 3 hrs intervals for up to 48 hrs relative to control; format: functional
[19] = system: Sapajus apella; experiment: Iron clearing efficiency in bile duct cannulated Cebus apella assessed as clearance of iron in urine at 75 umol/kg, sc […] relative to control; format: functional
[20] = Performance ratio, ratio of iron clearing efficiency in […] at 75 umol/kg, po to iron clearing efficiency in bile duct cannulated Sprague-Dawley rat at 300 umol/kg, po; format: functional
Outline: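 Performance ratio = mean ICE in iron-overloaded Cebus apella (75 µmol/kg) divided by mean ICE in bile duct-cannulated rats (300 µmol/kg), by the same route.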

[21] = system: Rattus norvegicus; experiment: Iron clearing efficiency in bile duct cannulated Sprague-Dawley rat assessed as clearance of iron at 300 umol/kg, po measured at 3 hrs intervals for up to 48 hrs relative to control; format: functional; outline: as §2
[22] = Drug metabolism in Sprague-Dawley rat plasma assessed as parent compound level at 300 umol/kg, sc after 0.5 hrs by HPLC analysis; format: ADME, organism-based; conditions: read-out: Stability
Outline: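 Rats (male Sprague-Dawley, 250–350 g) were dosed sc once with the monosodium salt, 300 µmol/kg, three animals per time point up to 8 h. Plasma came from citrated cardiac blood; liver was frozen after CO2 euthanasia. Parent and metabolites were quantified by HPLC with UV at 310 nm against linear calibration curves (detection limit 0.25 µM, linear 1–1000 µM). Data are means.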

[23] = system: Sapajus apella; experiment: Iron clearing efficiency in […] Cebus apella assessed as clearance of iron in feces at 75 umol/kg, po […] relative to control; format: functional
Outline: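 Cebus apella monkeys (3.5–6.5 kg) were iron-overloaded with intravenous iron dextran to about 500 mg Fe/kg, reaching serum transferrin saturation of 70–80%. At least 60 days elapsed before use. Chelator was given at 75 µmol/kg po or sc, with the same animals dosed by both routes. Feces and urine were collected at 24 h intervals from 4 days before to 5 days after dosing, and iron was measured by flame absorption spectroscopy. ICE = 2-day post-drug output minus 4-day mean baseline, divided by theoretical output (2:1 ligand:Fe), as %. Mean ± SEM.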

[24] = system: Rattus norvegicus; experiment: Drug metabolism in Sprague-Dawley rat liver assessed as (S)-4'-(HO)-DADFT level at 300 umol/kg, sc after 8 hrs; format: ADME, organism-based; conditions: in vivo
[25] = system: Rattus norvegicus; experiment: Drug metabolism in Sprague-Dawley rat liver assessed as (S)-4'-(HO)-DADFT-PEA level at 300 umol/kg, sc up to 8 hrs by HPLC analysis; format: ADME, organism-based; conditions: in vivo; outline: as §1
[26] = system: Rattus norvegicus; experiment: Drug metabolism in Sprague-Dawley rat plasma assessed as (S)-4'-(HO)-DADFT-PEA level at 300 umol/kg, sc up to 8 hrs by HPLC analysis; format: ADME, organism-based; conditions: in vivo; outline: as §1
[27] = system: Rattus norvegicus; experiment: Drug metabolism in Sprague-Dawley rat kidney assessed as (S)-4'-(HO)-DADFT-PEA level at 300 umol/kg, sc up to 8 hrs by HPLC analysis; format: ADME, organism-based; conditions: in vivo; outline: as §1
[28] = system: Rattus norvegicus; experiment: Drug metabolism in Sprague-Dawley rat heart assessed as (S)-4'-(HO)-DADFT-PEA level at 300 umol/kg, sc up to 8 hrs by HPLC analysis; format: ADME, organism-based; conditions: in vivo; outline: as §1
[29] = system: Rattus norvegicus; experiment: Drug metabolism in Sprague-Dawley rat pancreas assessed as (S)-4'-(HO)-DADFT-PEA level at 300 umol/kg, sc up to 8 hrs by HPLC analysis; format: ADME, organism-based; conditions: in vivo; outline: as §1
[30] = system: Rattus norvegicus; experiment: Drug metabolism in Sprague-Dawley rat liver assessed as (S)-4'-(HO)-DADFT-PEAA level at 300 umol/kg, sc up to 8 hrs by HPLC analysis; format: ADME, organism-based; conditions: in vivo; outline: as §1
[31] = system: Rattus norvegicus; experiment: Drug metabolism in Sprague-Dawley rat plasma assessed as (S)-4'-(HO)-DADFT-PEAA level at 300 umol/kg, sc up to 8 hrs by HPLC analysis; format: ADME, organism-based; conditions: in vivo; outline: as §1

SMILES: CC(=O)N(O)CCCCCNC(=O)CCC(=O)N(O)CCCCCNC(=O)CCC(=O)N(O)CCCCCN [DEFEROXAMINE]
- Activity [1]: 45%
- Activity [2]: 26%
- Activity [3]: 55%
- Activity [4]: 74%

SMILES: C[C@]1(C(=O)O)CSC(c2ccc(OCCOCCO)cc2O)=N1
- Drug metabolism [5]: metabolite_detected
- Drug metabolism [6]: metabolite_detected
- Drug metabolism [7]: metabolite_notdetected
- Activity [8]: 54%
- Activity [9]: 2%
- Activity [10]: 98%
- Activity [11]: 46%
- Drug metabolism [12]: metabolite_detected

SMILES: COCCOCCOCCOc1cccc(C2=N[C@@](C)(C(=O)O)CS2)c1O [DEFERITAZOLE]
- Activity [13]: 23%
- Activity [14]: 95%
- Activity [15]: 5%

SMILES: C[C@]1(C(=O)O)CSC(c2ccc(OCC(=O)O)cc2O)=N1
- Activity [8]: 60%
- Activity [9]: 11%
- Activity [10]: 89%
- Activity [11]: 40%

SMILES: C[C@]1(C(=O)O)CSC(c2ccc(OCCCC(=O)O)cc2O)=N1
- Activity [8]: 97%
- Activity [9]: 11%
- Activity [10]: 89%
- Activity [11]: 3%

SMILES: C[C@]1(C(=O)O)CSC(c2cccc(O)c2O)=N1
- Activity [13]: 23.1%
- Activity [14]: 83%
- Activity [15]: 17%

SMILES: COCCCCCCOc1ccc(C2=N[C@@](C)(C(=O)O)CS2)c(O)c1
- Activity [9]: 1%
- Activity [10]: 99%

SMILES: COCCOCCOc1ccc(C2=N[C@@](C)(C(=O)[O-])CS2)c(O)c1.[Na+]
- Activity [11]: 17%

SMILES: C[C@]1(C(=O)[O-])CSC(c2ccc(OCCOCC(=O)O)cc2O)=N1.[Na+]
- Activity [16]: 99%
- Activity [17]: 1%
- Activity [18]: 84%
- Activity [19]: 16%

SMILES: C[C@]1(C(=O)[O-])CSC(c2ccc(OCCCCCC(=O)O)cc2O)=N1.[Na+]
- Activity [16]: 96%
- Activity [17]: 4%
- Activity [18]: 69%
- Activity [19]: 31%
- Ratio [20]: 1.2

SMILES: COc1ccc(C2=N[C@@](C)(C(=O)O)CS2)c(O)c1
- Activity [21]: 6.6%

SMILES: C[C@]1(C(=O)[O-])CSC(c2ccc(OCCCC(=O)O)cc2O)=N1.[Na+]
- Activity [16]: 95%
- Activity [17]: 5%
- Activity [18]: 78%
- Activity [19]: 22%

SMILES: C[C@]1(C(=O)O)CSC(c2ccc(OCCCCCC(=O)O)cc2O)=N1
- Activity [8]: 82%
- Activity [9]: 6%
- Activity [10]: 94%
- Activity [11]: 18%

SMILES: C[C@]1(C(=O)O)CSC(c2ccc(OCCOCC(=O)O)cc2O)=N1
- Activity [8]: 51%
- Activity [9]: 0%
- Activity [10]: 100%
- Activity [11]: 49%

SMILES: C[C@]1(C(=O)[O-])CSC(c2ccc(OCC(=O)O)cc2O)=N1.[Na+]
- Activity [16]: 94%
- Activity [18]: 53%
- Activity [19]: 47%

SMILES: COCCOCCOc1ccc(C2=N[C@@](C)(C(=O)O)CS2)c(O)c1 [SP-420]
- Drug metabolism [5]: metabolite_notdetected
- Drug metabolism [6]: metabolite_notdetected
- remaining at 0.5 h [22]: 95%
- Activity [9]: 3%
- Activity [10]: 97%
- Activity [23]: 93%
- Drug metabolism [24]: metabolite_notdetected
- Drug metabolism [25]: metabolite_detected
- Drug metabolism [26]: metabolite_detected
- Drug metabolism [27]: metabolite_detected
- Drug metabolism [28]: metabolite_detected
- Drug metabolism [29]: metabolite_detected
- Drug metabolism [30]: metabolite_notdetected
- Drug metabolism [31]: metabolite_notdetected
- Drug metabolism [12]: metabolite_notdetected

SMILES: COCCOCCOCCOc1ccc(C2=N[C@@](C)(C(=O)O)CS2)c(O)c1
- Activity [21]: 5.5%
